# Test system: MDA-MB-468
# Experiment: Growth inhibition of human MDA-MB-468 cells
# Format: functional
# Outline: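 NCI 60 cancer cell line screen run per the Developmental Therapeutics Program protocol. Dose–response curves were plotted against log10 drug concentration for each cell line within its subpanel, and mean graph midpoint values were calculated.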
smiles,measurement,setting,value
CCc1nc2ccc3c(c2[nH]1)C(=O)c1ccccc1C3=O,GI50,,8.29 µM
same,TGI,,> 100 µM
same,CC50,read-out: LC50 (the source's name),> 100 µM

# From ChEMBL document CHEMBL1152649, “Synthesis, cytotoxicity and human telomerase inhibition activities of a series of 1,2-heteroannelated anthraquinones and anthra[1,2-d]imidazole-6,11-dione homologues” (2009)
